The values that follow come from ChEMBL document CHEMBL4732088, “Identification and optimization of piperlongumine analogues as potential antioxidant and anti-inflammatory agents via activation of Nrf2” (Eur J Med Chem, 2021).

The subject of assay [1] is PC-12. Briefly: Neuroprotective activity against H2O2-induced cell damage in rat PC12 cells preincubated for 24 hrs followed by H2O2 treatment by MTT assay. The class given is functional, cell-based. As to conditions: dose 5-20 µM. In short, it runs like this:
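PC12 cells pretreated 24 h with compound (5, 10, 20 μM), then H₂O₂ (200 μM) or 6-OHDA (150 μM); viability by MTT; mean ± SD, three independent experiments.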
(In general: Tetrazolium dyes change colour on reduction, which living cells bring about.)

Assay [2] has as its system PC-12. In words: Protection against 6-OHDA-induced oxidative damage in rat PC12 cells assessed as intracellular ROS level by measuring mean fluorescence intensity at 20 uM pretreated with compound followed by 6-OHDA stimulation by DCFH-DA staining based flow cytometry (reference value: 26327.34). The class given is functional. (In general: Flow cytometry measures light scatter and fluorescence of single cells or particles in a stream.)

Assay [3] has as its system PC-12. In words: Protection against H2O2-induced mitochondrial dysfunction in rat PC12 cells assessed as change in mitochondrial membrane potential loss at 10 uM pretreated with compound followed by H2O2 addition by JC-1 staining based flow cytometry (reference value: 21.3 %). It counts as functional. The essentials: (§1)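 Mitochondrial membrane potential in PC12 cells pretreated with compound (5, 10, 20 μM), then exposed to H₂O₂ (200 μM) or 6-OHDA (150 μM). JC-1 staining, red-to-green fluorescence shift read by flow cytometry. Mean ± SD, n = 3.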

Assay [4] deals with PC-12. Briefly: Protection against 6-OHDA-induced mitochondrial dysfunction in rat PC12 cells assessed as change in mitochondrial membrane potential at 20 uM pretreated with compound followed by 6-OHDA addition by JC-1 staining based flow cytometry (reference value: 73.2 %). It counts as functional. The essentials: as §1
In assay [5] the test system is PC-12. Briefly: Protection against 6-OHDA-induced mitochondrial dysfunction in rat PC12 cells assessed as change in mitochondrial membrane potential loss at 5 uM pretreated with compound followed by 6-OHDA addition by JC-1 staining based flow cytometry (reference value: 26.8 %). It counts as functional. In short, it runs like this: as §1
Assay [6] relates to PC-12. In words: Protection against 6-OHDA-induced mitochondrial dysfunction in rat PC12 cells assessed as change in mitochondrial membrane potential loss at 10 uM pretreated with compound followed by 6-OHDA addition by JC-1 staining based flow cytometry (reference value: 26.8 %). The class given is functional. The essentials:
as §1

In assay [7] the test system is PC-12. In words: Protection against H2O2-induced apoptosis in rat PC12 cells assessed as necrotic cells at 5 uM incubated for 24 hrs by annexin V FITC/propidium iodide staining based flow cytometry (reference value: 0.6 %). It counts as functional.
For assay [8], the system named is PC-12. In words: Protection against 6-OHDA-induced apoptosis in rat PC12 cells assessed as early apoptotic cells at 5 uM incubated for 24 hrs by annexin V FITC/propidium iodide staining based flow cytometry (reference value: 19.2 %). The class given is functional.
Assay [9] relates to PC-12. Briefly: Protection against 6-OHDA-induced apoptosis in rat PC12 cells assessed as necrotic cells at 10 uM incubated for 24 hrs by annexin V FITC/propidium iodide staining based flow cytometry (reference value: 1.1 %). It counts as functional.
The subject of assay [10] is PC-12. Briefly: Neuroprotective activity against H2O2-induced apoptosis in rat PC12 cells assessed as reduction in apoptotic nuclei at 5 to 20 uM pretreated with compound followed by H2O2 addition by Hoechst 33342 staining based fluorescence microscopy analysis. To be noted: dose 5-20 µM. It counts as functional, cell-based. The essentials:
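PC12 cells pretreated with compound before H₂O₂ or 6-OHDA; nuclei stained with Hoechst 33342, imaged on a high-content system with phase-contrast views; apoptotic nuclei scored as bright condensed aggregates; n = 3.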

Assay [11] addresses T1, Nuclear factor erythroid 2-related factor 2 (Rattus norvegicus) (UniProt O54968).
T1 sequence (whole entry): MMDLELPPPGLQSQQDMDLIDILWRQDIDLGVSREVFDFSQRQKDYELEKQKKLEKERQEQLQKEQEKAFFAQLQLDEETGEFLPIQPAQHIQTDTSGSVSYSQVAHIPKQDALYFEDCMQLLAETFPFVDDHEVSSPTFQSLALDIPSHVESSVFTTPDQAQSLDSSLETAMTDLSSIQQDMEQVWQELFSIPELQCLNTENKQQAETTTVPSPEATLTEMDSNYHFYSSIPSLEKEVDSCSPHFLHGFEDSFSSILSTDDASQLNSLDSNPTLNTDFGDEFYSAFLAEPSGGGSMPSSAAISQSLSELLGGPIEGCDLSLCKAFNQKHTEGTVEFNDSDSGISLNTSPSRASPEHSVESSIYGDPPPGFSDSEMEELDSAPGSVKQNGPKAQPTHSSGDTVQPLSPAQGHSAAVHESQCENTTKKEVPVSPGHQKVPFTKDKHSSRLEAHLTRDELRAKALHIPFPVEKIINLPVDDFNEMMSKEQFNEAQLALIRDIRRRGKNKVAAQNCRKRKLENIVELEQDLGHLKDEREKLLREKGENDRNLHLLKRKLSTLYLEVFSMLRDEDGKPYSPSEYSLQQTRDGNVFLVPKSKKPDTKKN
In words: Activation of Nrf2 in rat PC12 cells assessed as increase in HO-1 protein level at 20 uM after 12 hrs by Western blot analysis. To be noted: PC-12, filed as activator. It counts as cell-based. A general note: In western blotting, separated proteins are transferred to a membrane and probed.

For assay [12], the target named is T1, Nuclear factor erythroid 2-related factor 2 (Rattus norvegicus). In words: Activation of Nrf2 in rat PC12 cells assessed as increase in NQO1 protein level at 20 uM after 24 hrs by Western blot analysis. The class given is cell-based. As to conditions: PC-12, filed as activator.
Assay [13] shares this target. In words: Induction of Nrf2 translocation from cytoplasm to nucleus in rat PC12 cells at 20 uM after 6 hrs by Western blot analysis. The class given is cell-based. To be noted: PC-12, filed as activator. The essentials:
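PC12 cells given compound; nuclear and cytoplasmic fractions probed for Nrf2 by Western blot across a time course up to and beyond 6 h.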

Assay [14] concerns the target T2, Nuclear factor erythroid 2-related factor 2 (Mus musculus) (UniProt Q60795).
T2 sequence (whole entry): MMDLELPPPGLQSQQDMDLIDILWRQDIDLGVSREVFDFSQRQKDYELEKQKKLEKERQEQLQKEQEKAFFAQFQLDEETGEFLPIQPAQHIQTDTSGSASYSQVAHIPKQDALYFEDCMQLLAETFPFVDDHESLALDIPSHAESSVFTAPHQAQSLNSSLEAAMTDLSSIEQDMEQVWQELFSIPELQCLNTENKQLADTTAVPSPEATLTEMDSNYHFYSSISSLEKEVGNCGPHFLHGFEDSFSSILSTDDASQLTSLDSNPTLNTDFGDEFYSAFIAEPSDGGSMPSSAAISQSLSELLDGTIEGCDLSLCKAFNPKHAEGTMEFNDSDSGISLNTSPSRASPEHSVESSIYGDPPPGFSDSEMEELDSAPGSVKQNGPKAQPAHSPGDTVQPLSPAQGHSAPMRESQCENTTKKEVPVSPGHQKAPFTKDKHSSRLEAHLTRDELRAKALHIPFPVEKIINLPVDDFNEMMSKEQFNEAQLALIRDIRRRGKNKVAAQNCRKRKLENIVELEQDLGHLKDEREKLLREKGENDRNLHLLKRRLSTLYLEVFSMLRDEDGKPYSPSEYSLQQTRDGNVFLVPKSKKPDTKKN
In words: Activation of Nrf2 in mouse BV2 cells assessed as upregulation of HO-1 protein expression after 24 hrs by Western blot analysis. The class given is cell-based. As to conditions: BV-2, filed as activator, dose 5-20 µM. In short, it runs like this: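 BV2 microglia exposed to compound for 24 h over a concentration series; Nrf2, NQO1, HO-1, TrxR1, GCLM and GCLC protein levels read by Western blot.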

Another assay has as its system BV-2. Briefly: Antiinflammatory activity in mouse BV2 cells transfected with control siRNA assessed as reduction in LPS-induced NO production at 20 uM pretreated with compound followed by LPS stimulation for 18 hrs.

The source made the active and inactive calls. The calls are words filed in the database; no cut-off is given here.

Consider `CCN(C)C(=O)N1CCN(C(=O)/C=C/c2ccc(F)cc2)C1=O`, for which the Activity result in the assay on PC-12 [1] was “Dose-dependent effect”; with PC-12 [3] it was 9.7%; in the assay on PC-12 [4], 89.3%; in the assay on PC-12 [5], 20.5%; in the assay on PC-12 [6], 16.3%; in the assay on PC-12 [7] it was 0.9%. For the same compound, the Activity with PC-12 [8] was 11.1%; in the assay on PC-12 [9], 1%; in assay [14] it was “Dose-dependent effect”. For the same compound, the Flu intensity in the assay on PC-12 [2] amounted to 9730. Besides, the outcome (in the assay on PC-12 [10]; in assay [11]; in assay [12]; in assay [13]; in the assay with BV-2) was Active.
